Measurements collected from several papers.
Each line is one published result; the experiments were not run side by side.
Read-out: cell growth or viability

Compound	cell line	assay	setting	endpoint	value
COc1cc2nc(N3CCN(C(=O)c4ccco4)CC3)nc(N)c2cc1OC	C6661	MTT	48 h	IC50	27.4 µM
O=C(O)c1cccnc1Nc1cccc(C(F)(F)F)c1	NCI-H23	SRB	48 h	GI50	> 30 µM
Cc1c(C(=O)O)ccc2c3n(nc12)[C@@H]1[C@H](C3)N(CC2CC2)[C@@]2(C(=O)Nc3cc(Cl)ccc32)[C@H]1c1cccc(Cl)c1F	Rh18			GI50	0.00023 µM
C[C@@H]1CC2=C(CN1Cc1cccc(C#N)c1)C(=O)N(Cc1ccc(Br)cc1)C1=NCCN12	MOLM-13	MTS		IC50	0.00793 µM
C=CC(=O)c1cccnc1Nc1cc(C(F)(F)F)ccc1OCc1ccccc1	NCI-H23	SRB	48 h	GI50	16.5 µM
CNC(=O)c1cc(Oc2ccc(NC(=O)Nc3ccc(Cl)c(C(F)(F)F)c3)cc2)ccn1	NCI-H23	MTT	72 h	IC50	4.25 µM
C=CC(=O)c1cccnc1Nc1cc(C(F)(F)F)ccc1OC	NCI-H23	SRB	48 h	GI50	6.67 µM
C=CC(=O)NC1CCN(c2ncc3ncnc(Nc4ccc(Oc5ccc6c(c5)ncn6C)c(C)c4)c3n2)CC1	SNU-601			EC50	0.00422 µM
Cc1noc2c1-c1ccccc1C(c1ccc(Cl)cc1)=N[C@H]2CC(N)=O	MOLM-13	ATP luminescence	72 h	IC50	0.474 µM
Cc1cc(/C=C/C#N)cc(C)c1Nc1ccnc(Nc2ccc(C#N)cc2)n1	C6661	MTT	48 h	IC50	4.67 µM
C=CC(=O)N1CCN(c2nc(=O)n(-c3c(C)ccnc3C(C)C)c3nc(-c4c(O)cccc4F)c(F)cc23)[C@@H](C)C1	SW1573	ATP luminescence		IC50	> 10 µM
O=C(NO)c1ccc(CNc2nc3cccc(-c4ccc5c(c4)OCO5)n3n2)cc1	NCI-H23	SRB		GI50	0.66 µM
